{"source": "ChEMBL document CHEMBL5724801", "about": "“EUbOPEN Chemogenomics Library - Multiplex” (2024)", "system": "U2OS", "assay": "Multiplex assay against U2OS", "type": "toxicity, cell-based", "settings": "human", "procedure,_shortened": "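Per cents of healthy-nucleus cells form the tubulin, mitochondrial-mass and membrane-permeability phenotype values. Live cells were stained at seeding with Hoechst33342, BioTracker Green Microtubule Cytoskeleton Dye, MitoTracker Red and Annexin V Alexa Fluor 680. After compound addition they were imaged on a CQ1 microscope at 37°C and 5% CO2, and CellPathfinder machine-learning gating split them into Hoechst high-intensity objects or normal cells, normal cells into healthy, pyknosed or fragmented nuclei, and pyknosed cells into mitotic or apoptotic.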", "key": {"[1]": {"settings": "12 h, 1 µM, compound concentration 1 uM"}, "[2]": {"settings": "12 h, 10 µM, compound concentration 10 uM"}, "[3]": {"settings": "24 h, 1 µM, compound concentration 1 uM"}, "[4]": {"settings": "24 h, 10 µM, compound concentration 10 uM"}, "[5]": {"settings": "48 h, 1 µM, compound concentration 1 uM"}, "[6]": {"settings": "48 h, 10 µM, compound concentration 10 uM"}}, "note": "Values joined by “and” are separate entries in the source; they are usually repeats but may differ in a detail not shown here. Equal values may be shown once.", "data": [{"smiles": "NCCc1cn(S(=O)(=O)c2c(Cl)nc3sccn23)c2ccccc12.O=C(O)C(=O)O", "values": [{"measurement": "Population Apoptotic (%)", "setting": "[1]", "value": "66% and 81%"}, {"measurement": "Population Fragmented Nuclei (%)", "setting": "[1]", "value": "30% and 17%"}, {"measurement": "Population Healthy Nuclei (%)", "setting": "[1]", "value": "58% and 72%"}, {"measurement": "Population Hoechst High Intensity Objects (%)", "setting": "[1]", "value": 1, "unit": "%"}, {"measurement": "Population Membrane Permeable-Phenotype (%)", "setting": "[1]", "value": "9% and 4%"}, {"measurement": "Population Mitochondria Different-Phenotype (%)", "setting": "[1]", "value": "6% and 8%"}, {"measurement": "Population Mitotic Cells (%)", "setting": "[1]", "value": "33% and 18%"}, {"measurement": "Population Normal (%)", "setting": "[1]", "value": 98, "unit": "%"}, {"measurement": "Population Pyknosed Nuclei (%)", "setting": "[1]", "value": "10% and 9%"}, {"measurement": "Population Tubulin-Different-Phenotype (%)", "setting": "[1]", "value": 6, "unit": "%"}, {"measurement": "Total Cell Count", "setting": "[1]", "value": "280 and 116"}, {"measurement": "Population Apoptotic (%)", "setting": "[2]", "value": "71% and 82%"}, {"measurement": "Population Fragmented Nuclei (%)", "setting": "[2]", "value": "26% and 20%"}, {"measurement": "Population Healthy Nuclei (%)", "setting": "[2]", "value": "42% and 53%"}, {"measurement": "Population Hoechst High Intensity Objects (%)", "setting": "[2]", "value": "5% and 4%"}, {"measurement": "Population Membrane Permeable-Phenotype (%)", "setting": "[2]", "value": "42% and 30%"}, {"measurement": "Population Mitochondria Different-Phenotype (%)", "setting": "[2]", "value": "60% and 71%"}, {"measurement": "Population Mitotic Cells (%)", "setting": "[2]", "value": "28% and 17%"}, {"measurement": "Population Normal (%)", "setting": "[2]", "value": "94% and 95%"}, {"measurement": "Population Pyknosed Nuclei (%)", "setting": "[2]", "value": "30% and 26%"}, {"measurement": "Population Tubulin-Different-Phenotype (%)", "setting": "[2]", "value": "59% and 50%"}, {"measurement": "Total Cell Count", "setting": "[2]", "value": "221 and 115"}, {"measurement": "Population Apoptotic (%)", "setting": "[3]", "value": "69% and 78%"}, {"measurement": "Population Fragmented Nuclei (%)", "setting": "[3]", "value": "25% and 20%"}, {"measurement": "Population Healthy Nuclei (%)", "setting": "[3]", "value": "66% and 70%"}, {"measurement": "Population Hoechst High Intensity Objects (%)", "setting": "[3]", "value": 1, "unit": "%"}, {"measurement": "Population Membrane Permeable-Phenotype (%)", "setting": "[3]", "value": "6% and 9%"}, {"measurement": "Population Mitochondria Different-Phenotype (%)", "setting": "[3]", "value": "5% and 7%"}, {"measurement": "Population Mitotic Cells (%)", "setting": "[3]", "value": "30% and 21%"}, {"measurement": "Population Normal (%)", "setting": "[3]", "value": 98, "unit": "%"}, {"measurement": "Population Pyknosed Nuclei (%)", "setting": "[3]", "value": "8% and 9%"}, {"measurement": "Population Tubulin-Different-Phenotype (%)", "setting": "[3]", "value": "3% and 7%"}, {"measurement": "Total Cell Count", "setting": "[3]", "value": "326 and 151"}, {"measurement": "Population Apoptotic (%)", "setting": "[4]", "value": "83% and 86%"}, {"measurement": "Population Fragmented Nuclei (%)", "setting": "[4]", "value": "29% and 20%"}, {"measurement": "Population Healthy Nuclei (%)", "setting": "[4]", "value": "38% and 46%"}, {"measurement": "Population Hoechst High Intensity Objects (%)", "setting": "[4]", "value": "6% and 3%"}, {"measurement": "Population Membrane Permeable-Phenotype (%)", "setting": "[4]", "value": 26, "unit": "%"}, {"measurement": "Population Mitochondria Different-Phenotype (%)", "setting": "[4]", "value": "63% and 67%"}, {"measurement": "Population Mitotic Cells (%)", "setting": "[4]", "value": "16% and 13%"}, {"measurement": "Population Normal (%)", "setting": "[4]", "value": "93% and 96%"}, {"measurement": "Population Pyknosed Nuclei (%)", "setting": "[4]", "value": "31% and 33%"}, {"measurement": "Population Tubulin-Different-Phenotype (%)", "setting": "[4]", "value": "26% and 38%"}, {"measurement": "Total Cell Count", "setting": "[4]", "value": "240 and 116"}, {"measurement": "Population Apoptotic (%)", "setting": "[5]", "value": "81% and 85%"}, {"measurement": "Population Fragmented Nuclei (%)", "setting": "[5]", "value": 21, "unit": "%"}, {"measurement": "Population Healthy Nuclei (%)", "setting": "[5]", "value": "70% and 66%"}, {"measurement": "Population Hoechst High Intensity Objects (%)", "setting": "[5]", "value": "1% and 6%"}, {"measurement": "Population Membrane Permeable-Phenotype (%)", "setting": "[5]", "value": "5% and 10%"}, {"measurement": "Population Mitochondria Different-Phenotype (%)", "setting": "[5]", "value": "4% and 7%"}, {"measurement": "Population Mitotic Cells (%)", "setting": "[5]", "value": "18% and 14%"}, {"measurement": "Population Normal (%)", "setting": "[5]", "value": "98% and 93%"}, {"measurement": "Population Pyknosed Nuclei (%)", "setting": "[5]", "value": "8% and 12%"}, {"measurement": "Population Tubulin-Different-Phenotype (%)", "setting": "[5]", "value": "2% and 7%"}, {"measurement": "Total Cell Count", "setting": "[5]", "value": "454 and 182"}, {"measurement": "Population Apoptotic (%)", "setting": "[6]", "value": 92, "unit": "%"}, {"measurement": "Population Fragmented Nuclei (%)", "setting": "[6]", "value": "37% and 29%"}, {"measurement": "Population Healthy Nuclei (%)", "setting": "[6]", "value": "27% and 34%"}, {"measurement": "Population Hoechst High Intensity Objects (%)", "setting": "[6]", "value": 7, "unit": "%"}, {"measurement": "Population Membrane Permeable-Phenotype (%)", "setting": "[6]", "value": "25% and 42%"}, {"measurement": "Population Mitochondria Different-Phenotype (%)", "setting": "[6]", "value": "56% and 65%"}, {"measurement": "Population Mitotic Cells (%)", "setting": "[6]", "value": 7, "unit": "%"}, {"measurement": "Population Normal (%)", "setting": "[6]", "value": 92, "unit": "%"}, {"measurement": "Population Pyknosed Nuclei (%)", "setting": "[6]", "value": 35, "unit": "%"}, {"measurement": "Population Tubulin-Different-Phenotype (%)", "setting": "[6]", "value": "25% and 42%"}, {"measurement": "Total Cell Count", "setting": "[6]", "value": "241 and 127"}]}]}
